Results as given in ChEMBL document CHEMBL1133862, “Synthesis and binding affinities of 2 beta-(3-iodoallyloxycarbonyl)-3 beta-(4-substituted-aryl)tropane analogues as ligands for the dopamine transporter studies” (Bioorg Med Chem Lett, 2001).

Experiments:
[1] = target: Sodium-dependent dopamine transporter (Rattus norvegicus, UniProt P23977); test: Inhibition of [3H]WIN-35428 binding to Dopamine transporter in rat striatal synaptic membranes; type: cell membranes, Membrane
[2] = target: Sodium-dependent dopamine transporter (Rattus norvegicus) (UniProt P23977); test: Ratio of binding affinity of E isomer to that ofZ isomer towards the dopamine transporter expressed as IC50(E)/IC50(Z)
Outline: (§1)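 Ratio of IC50 values for the E and Z isomers bearing the same para substituent on the 3β-phenyl ring. Both IC50s come from rat striatal membrane competition binding against 3 nM [3H]WIN 35,428, with 13 concentrations from 10^-12 to 10^-4 M and (−)-cocaine defining nonspecific binding.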

[3] = target: Sodium-dependent dopamine transporter (Rattus norvegicus) (UniProt P23977); test: Ratio of binding affinity of E isomer to that of Z isomer towards the dopamine transporter expressed as IC50(E)/IC50(Z); outline: as §1

Chain of Sodium-dependent dopamine transporter (P23977 whole entry): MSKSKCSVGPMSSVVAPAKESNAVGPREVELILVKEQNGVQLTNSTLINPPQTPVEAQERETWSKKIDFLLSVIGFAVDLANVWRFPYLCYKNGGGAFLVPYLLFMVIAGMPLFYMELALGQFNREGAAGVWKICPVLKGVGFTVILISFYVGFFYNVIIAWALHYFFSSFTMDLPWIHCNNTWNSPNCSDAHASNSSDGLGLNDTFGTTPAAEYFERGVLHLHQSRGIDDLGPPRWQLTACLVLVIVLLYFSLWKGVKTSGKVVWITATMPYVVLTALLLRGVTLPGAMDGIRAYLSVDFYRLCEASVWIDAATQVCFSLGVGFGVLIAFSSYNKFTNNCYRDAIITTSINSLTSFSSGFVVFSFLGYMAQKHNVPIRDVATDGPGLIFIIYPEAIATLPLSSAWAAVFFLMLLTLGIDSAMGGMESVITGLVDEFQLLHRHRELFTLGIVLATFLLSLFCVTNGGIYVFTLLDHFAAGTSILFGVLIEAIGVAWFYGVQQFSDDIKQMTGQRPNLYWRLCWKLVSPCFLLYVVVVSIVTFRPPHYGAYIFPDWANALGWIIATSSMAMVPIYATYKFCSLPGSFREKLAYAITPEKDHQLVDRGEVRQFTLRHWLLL
Chain of Sodium-dependent dopamine transporter (Rattus norvegicus) (P23977 whole entry): as above

SMILES | IC50 [1] [µM] | Ratio [2] | Ratio [3]
CN1C2CCC1C(C(=O)OC/C=C/I)C(c1ccc(F)cc1)C2 (stereo not drawn) | 0.567 |  | 
CN1C2CCC1C(C(=O)OC/C=C\I)C(c1ccc(F)cc1)C2 (stereo not drawn) | 0.356 | 1.59 | 
CN1C2CCC1C(C(=O)OC/C=C/I)C(c1ccccc1)C2 (stereo not drawn) | 0.876 |  | 
CN1C2CCC1C(C(=O)OC/C=C/I)C(c1ccc(Cl)cc1)C2 (stereo not drawn) | 0.0466 |  | 
CN1C2CCC1C(C(=O)OC/C=C\I)C(c1ccc(Cl)cc1)C2 (stereo not drawn) | 0.0249 | 1.87 | 
COC(=O)C1C(c2ccc(Cl)cc2)CC2CCC1N2C/C=C/I (stereo not drawn) | 0.0061 |  | 
Cc1ccc(C2CC3CCC(C2C(=O)OC/C=C\I)N3C)cc1 (stereo not drawn) | 0.0392 | 4.84 | 
CN1C2CCC1C(C(=O)OC/C=C\I)C(c1ccccc1)C2 (stereo not drawn) | 0.308 |  | 2.84
Cc1ccc(C2CC3CCC(C2C(=O)OC/C=C/I)N3C)cc1 (stereo not drawn) | 0.19 |  | 
